In ChEMBL document CHEMBL5030505, “Assessment of NR4A Ligands That Directly Bind and Modulate the Orphan Nuclear Receptor Nurr1” (J Med Chem, 2020):
Activity calls are given as the source filed them. No cut-off for these calls is given here.

Key:
Assay type in all cases: cell-based
[1] = biological target: Nuclear receptor subfamily 4 group A member 2 (Homo sapiens) (UniProt P43354); assay: Modulation of full length human Nurr1 expressed in […] cells co-transfected with luciferase reporter plasmid harboring NBRE response element assessed as decrease in luciferase activity at 1.55 to 15 uM incubated for 18 hrs by luciferase reporter gene assay; conditions: SKNBE2, filed as modulator, dose 1.55-15 µM
Nuclear receptor subfamily 4 group A member 2 (Homo sapiens), sequence (P43354 whole entry, the tested form may be a part): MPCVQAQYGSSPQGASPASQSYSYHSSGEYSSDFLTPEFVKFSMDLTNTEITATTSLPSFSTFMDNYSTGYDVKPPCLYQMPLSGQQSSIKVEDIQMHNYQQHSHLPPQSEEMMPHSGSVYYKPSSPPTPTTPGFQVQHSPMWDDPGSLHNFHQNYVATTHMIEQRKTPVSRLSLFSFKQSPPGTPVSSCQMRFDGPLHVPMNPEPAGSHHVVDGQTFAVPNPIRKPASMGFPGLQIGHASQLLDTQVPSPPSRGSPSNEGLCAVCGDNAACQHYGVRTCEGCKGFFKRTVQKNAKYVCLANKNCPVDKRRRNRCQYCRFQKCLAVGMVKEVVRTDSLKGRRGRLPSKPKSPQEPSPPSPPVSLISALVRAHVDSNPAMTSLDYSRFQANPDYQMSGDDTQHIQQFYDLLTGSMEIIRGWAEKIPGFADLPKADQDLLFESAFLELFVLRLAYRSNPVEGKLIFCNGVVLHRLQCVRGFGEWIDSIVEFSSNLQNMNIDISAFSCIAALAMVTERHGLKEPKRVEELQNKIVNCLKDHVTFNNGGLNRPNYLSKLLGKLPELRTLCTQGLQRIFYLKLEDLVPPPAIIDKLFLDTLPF
Outline: (§1)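 Cells transfected (Lipofectamine 2000, 18 h) with full-length Nurr1 expression plasmid (2 μg) and 3xNBRE- or 3xNurRE-luciferase reporter (6 μg), no internal control normalisation; replated 10,000 cells/well, 4 h; ligand or vehicle in quadruplicate for 18 h; Britelite Plus luminescence as fold change over vehicle. Mean ± s.e.m. (n=4); one-way ANOVA versus vehicle.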

[2] = biological target: Nuclear receptor subfamily 4 group A member 2 (Homo sapiens) (UniProt P43354); assay: Modulation of full length human Nurr1 expressed in PC-12 cells co-transfected with luciferase reporter plasmid harboring NBRE response element assessed as decrease in luciferase activity at 1.55 to 15 uM incubated for 18 hrs by luciferase reporter gene assay; conditions: filed as modulator, dose 1.55-15 µM; outline: as §1
[3] = system: PC-12; assay: Modulation of Gal4-fused VP16 expressed in PC12 cells co-transfected with UAS repoter gene assessed as decrease in luciferase activity at 1.55 to 15 uM incubated for 18 hrs by luciferase reporter gene assay; conditions: Human alphaherpesvirus 2, filed as modulator, dose 1.55-15 µM
Outline: (§2)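 Constitutive control: cells transfected (Lipofectamine 2000) with Gal4-VP16 expression plasmid (2 μg) plus 5xUAS-luciferase reporter (2 μg), 18 h; replated 10,000 cells/well, 4 h; ligand or vehicle in quadruplicate for 18 h; luciferase read by Britelite Plus; signal as fold change over vehicle-treated cells. Mean ± s.e.m. (n=4); one-way ANOVA versus vehicle.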

[4] = system: SK-N-BE(2); assay: Cytotoxicity in human SKNBE2 cells assessed as reduction in cell viability at 1.55 to 15 uM incubated for 18 hrs by Cell Titer-Glo assay; conditions: dose 1.55-15 µM
Outline: (§3)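 Cells seeded 1.5 million per 10-cm dish; next day replated at 10,000 cells/well in 384-well format, 4 h, then ligand or vehicle (water, ethanol or DMSO by ligand) added in quadruplicate for 18 h; viability read by CellTiter-Glo luminescence. Mean ± s.e.m. (n=4), generally 2 independent experiments; one-way ANOVA versus vehicle.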

[5] = biological target: Nuclear receptor subfamily 4 group A member 2 (Homo sapiens) (UniProt P43354); assay: Modulation of full length human Nurr1 expressed in HEK293T cells co-transfected with luciferase reporter plasmid harboring NurRE response element assessed as decrease in luciferase activity at 1.55 to 15 uM incubated for 18 hrs by luciferase reporter gene assay; conditions: filed as modulator, dose 1.55-15 µM; outline: as §1
[6] = system: PC-12; assay: Cytotoxicity in rat PC-12 cells assessed as reduction in cell viability at 1.55 to 15 uM incubated for 18 hrs by Cell Titer-Glo assay; conditions: pc-12, 18 h, dose 1.55-15 µM; outline: as §3
[7] = system: SKNBE2; assay: Modulation of Gal4-fused VP16 expressed in SKNBE(2) cells co-transfected with UAS repoter gene assessed as decrease in luciferase activity at 1.55 to 15 uM incubated for 18 hrs by luciferase reporter gene assay; conditions: Human alphaherpesvirus 2, filed as modulator, dose 1.55-15 µM; outline: as §2
[8] = biological target: Nuclear receptor subfamily 4 group A member 2 (Homo sapiens) (UniProt P43354); assay: Modulation of full length human Nurr1 expressed in […] cells co-transfected with luciferase reporter plasmid harboring NurRE response element assessed as decrease in luciferase activity at 1.55 to 15 uM incubated for 18 hrs by luciferase reporter gene assay; conditions: SKNBE2, filed as modulator, dose 1.55-15 µM; outline: as §1
[9] = system: HEK-293T; assay: Cytotoxicity in human HEK293T cells assessed as reduction in cell viability at 1.55 to 15 uM incubated for 18 hrs by Cell Titer-Glo assay; conditions: dose 1.55-15 µM; outline: as §3
[10] = system: HEK293T; assay: Modulation of Gal4-fused VP16 expressed in HEK293T cells co-transfected with UAS repoter gene assessed as decrease in luciferase activity at 1.55 to 15 uM incubated for 18 hrs by luciferase reporter gene assay; conditions: Human alphaherpesvirus 2, filed as modulator, dose 1.55-15 µM; outline: as §2
[11] = biological target: Nuclear receptor subfamily 4 group A member 2 (Homo sapiens) (UniProt P43354); assay: Modulation of full length human Nurr1 expressed in HEK293T cells co-transfected with luciferase reporter plasmid harboring NBRE response element assessed as decrease in luciferase activity at 1.55 to 15 uM incubated for 18 hrs by luciferase reporter gene assay; conditions: filed as modulator, dose 1.55-15 µM; outline: as §1

CC[C@@]1(O)C(=O)OCc2c1cc1n(c2=O)Cc2cc3ccccc3nc2-1 [CAMPTOTHECIN]
Activity [1]: Active | Activity [2]: Active | Activity [3]: Active | Activity [4]: Toxic | Activity [5]: Active | Activity [6]: Toxic | Activity [7]: Active | Activity [8]: Active | Activity [9]: Toxic | Activity [10]: Active | Activity [11]: Active
